A selection: hits, their analogues and other compounds. The true share with any hit is near 4.1%.
KCC2 mod: KCC2 (human) Cl- transport modulation; 190,000 tested, 2.2% active; Q9H2X9; AID 1456; B-score of Tl+ flux slope (higher = more flux/activation; lower = inhibition) at 10 µM; KCC2 cells, thallium flux FluoZin-2 fluorescence;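 active = thallium flux slope and its plate-corrected score both differing from the plate sample mean at a set confidence after two filtering rounds, in either direction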;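 also: slope of fluorescence scaled to starting intensity during 10 to 20 s after thallium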
KCNQ1 pot: potentiators or activators of human KCNQ1 potassium channel; P51787; CHO-K1 KCNQ1, thallium flux FluxOR fluorescence; active compounds read high; B-score at 10 µM; 310,000 tested, 0.35% active;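 active = fluorescence ratio B-score, a plate-corrected score, at least three library SD, with initial intensity B-score within 5 SD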
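Medium – assay buffer, equal DMSO in all wells · Material – CHO-K1 cell line with stable KCNQ1 potassium channel expression · Signal – kinetic FluxOR thallium fluorescence, 10-s 1-Hz baseline, 110-s post-stimulus read · Compound – single concentration per compound, DMSO matched to controls · Schedule – 37 °C overnight plating, 90-min dark dye load, 20-min compound pretreatment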
KCNK9 inh: inhibitors of human KCNK9 two-pore domain potassium channel; Q9NPC2; HEK293 KCNK9, FluxOR thallium flux fluorescence; active compounds read low; B-score at 10 µM; 310,000 tested, 1.2% active; AID 488922;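 active = ratio B-score over 3 SD below the library mean, with starting fluorescence within 5 SD of its mean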;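 also: negative B-score means less thallium flux so channel inhibition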
hERG protect: hERG (human) protection from proarrhythmic block; CHO-hERG, FluxOR thallium flux, dofetilide IC70 present; activation (rescue from dofetilide block), less the hit threshold, % at 10 µM; 310,000 tested, 0.51% active; AID 1511;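 active = activation above the mean of controls blocked by dofetilide plus 5 SD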;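 also: thallium influx through hERG after potassium depolarization seen as dye fluorescence rise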
KCNQ1 block: blocks the human KCNQ1 potassium channel. P51787. CHO-K1 KCNQ1, FluxOR thallium flux fluorescence; active compounds read high. B-score at 10 µM. 310,000 tested, 1.3% active;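 active = compounds whose thallium flux B-score, printed positive for inhibition, exceeds three library SD while starting fluorescence stays within three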;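 also: channel opened by potassium depolarization with thallium stimulus after 20 min compound exposure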
KCNK3 inh: human KCNK3 channel inhibition, primary screen; O14649; CHO-KCNK3 thallium flux, FluxOR fluorescence; active compounds read low; B-score at 10 µM; 340,000 tested, 0.84% active; AID 602410;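 active = B-score under library mean minus 4 SD, starting fluorescence ratio at most library mean plus 5 SD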;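 also: more negative B-score means stronger inhibition of thallium flux through KCNK3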
Large screens that a line does not name were inactive.

O=C(Nc1cccnc1)c1cc(-c2ccccc2)on1	none
CCSC(=N)N	none (no result: KCC2 mod, KCNQ1 pot, KCNK9 inh, hERG protect, KCNQ1 block)
COc1ccc(NC(=O)Cc2nnc(SCC(=O)Nc3cc(C)ccc3OC)n2C)cc1	none
CCc1nnc(NC(=O)c2ccncc2)s1	none
CN(C)CCCOC(=O)c1ccc(Cl)cc1	hERG protect 4.8
CC(C)(Cc1ccc(O)cc1)NC(=O)c1ccccc1	none (no result: KCC2 mod)
Cc1cccc(NC(=O)c2n[nH]c([N+](=O)[O-])c2Br)c1C	KCNQ1 block 7
O=[N+]([O-])c1cccc(/C=N/Nc2ccccn2)c1	none
S=c1[nH]cnc2sc(-c3ccccc3)cc12	KCC2 mod 196, KCNQ1 pot 132, hERG protect 19
COc1ccc(C(=O)Nc2nc(N)n(-c3ccccc3)n2)cc1OC	none
CCC1c2ccc(C)n2CCN1C(=O)Nc1ccccc1C(=O)OC (centres undefined)	KCNK9 inh -7
CS(=O)(=O)N(CC(=O)N1CCc2ccccc2C1)c1cccc(F)c1	hERG protect 11 (no result: KCC2 mod)
CC(CCc1ccccc1)NC(=O)COC(=O)c1cc(NS(=O)(=O)c2ccc(Cl)c([N+](=O)[O-])c2)ccc1O (centres undefined)	KCNQ1 block 6
CC(=O)Nc1ccc(S(=O)(=O)NCc2csc(-c3cccnc3)n2)cc1	KCC2 mod 3.2
COC(=O)c1ccc(C23CC4(C2)[C@H](CN(C)[C@@H]4c2ccccc2)C3c2ccccc2)cc1 (some centres undefined)	KCNK9 inh -6.6
CC1=CC(=C(C#N)c2nc3ccccc3s2)C=C(C)N1Cc1ccco1	KCNK3 inh -13 (no result: KCC2 mod)
CC(=O)c1ccc(N(C(=O)Cn2nnc3ccccc32)C(C(=O)NC2CCCCC2)c2cn(C)nc2C)cc1 (centres undefined)	none
CCCCS(=O)(=O)N1CCCC(C(=O)Oc2ccccc2)C1 (centres undefined)	none (no result: KCC2 mod)
Cc1ccc(S(=O)(=O)c2c(C)cc(C)nc2Cl)cc1	none (no result: KCC2 mod)
O=c1c(Cl)c(Cl)cnn1Cc1nnc(-c2ccccc2Br)o1	KCNQ1 pot 27
CC(=O)c1ccc(N2C(=O)C3C(C2=O)C(C(=O)c2ccc(Cl)cc2)N2CCCC32)cc1 (centres undefined)	KCNQ1 block 8 (no result: KCNK3 inh)
CCOC(=O)C(C)/C(C)=N\Nc1ccc([N+](=O)[O-])cc1[N+](=O)[O-] (centres undefined)	none
COc1ccc(OC)c(NC(=O)CN2C(=O)CSc3ccc(S(=O)(=O)N4CCCC4)cc32)c1	none (no result: KCC2 mod)
CSc1nc(Oc2ccc3ccccc3c2)c2ccccc2n1	KCNK9 inh -7.15
Nc1c(-c2ccccc2)cnn1-c1cccc(Cl)c1	KCNK9 inh -7 (no result: KCC2 mod)
O=C(CSc1ncccn1)NC(=O)c1ccccc1	none
O=C(c1ccc(S(=O)(=O)Cc2ccccc2F)c([N+](=O)[O-])c1)N1CCCCCC1	none
CSc1nc(Oc2ccccc2)c2sccc2n1	none (no result: KCC2 mod)
COc1ccc(NC(=O)c2ccc(COc3ccccc3Br)o2)cc1OC	KCC2 mod -5.97
Cc1ncc(CN2CCCC(C(=O)Nc3ccc(-c4cccc(F)c4)cc3)C2)cn1 (centres undefined)	none (no result: KCC2 mod)
O=c1c2cc(Br)ccc2nc(-c2ccc(Cl)cc2)n1O	KCNQ1 pot 104, hERG protect 35 (no result: KCC2 mod)
Nc1nc2n(n1)C(=O)CC(c1ccccc1[N+](=O)[O-])N2 (centres undefined)	none
COc1ccc(NC(=S)N(Cc2cccnc2)Cc2ccco2)cc1	none
CCOC(=O)C1=C(COC(=O)COc2ccccc2C=O)NC(=O)NC1C (centres undefined)	none (no result: KCC2 mod, KCNQ1 pot, KCNK9 inh, hERG protect, KCNQ1 block)
O=C(CNc1cccc([N+](=O)[O-])c1)N/N=C/c1ccc(F)cc1	hERG protect 9.9
CCCOc1ccc(C(=O)NNC(=S)NC(=O)c2cc(-c3ccccc3)nc3ccccc23)cc1	KCNQ1 pot 19
CCc1cc(C(=O)Nc2nc(-c3ccccn3)cs2)sc1C	KCNK3 inh -9.2 (no result: KCC2 mod, KCNQ1 pot, KCNK9 inh, hERG protect, KCNQ1 block)

Compound activity from PubChem BioAssay.
